Source: ChEMBL document CHEMBL4725336, “Anti-cancer potential of (1,2-dihydronaphtho[2,1-b]furan-2-yl)methanone derivatives” (Bioorg Med Chem Lett, 2020)

How the values were obtained:
[1] = Cytotoxicity against human WI-38 cells assessed as inhibition of cell proliferation by MTT assay; type: cell-based; details: read-out: LD50 (the source's name)
Outline: (§1)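 MTT proliferation assay; cells exposed to compounds across 0-50 μM; LD50 derived from dose-dependent survival. Triple-negative MDA-MB-468, MDA-MB-231 and 4T1, ER+/PR+ MCF-7, and non-cancerous lung fibroblast WI-38 tested.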

MDA-MB-468 = test: Antiproliferative activity against human MDA-MB-468 cells assessed as inhibition of cell proliferation by MTT assay; type: functional; details: read-out: LD50 (the source's name); outline: as §1
[2] = Selectivity index, ratio of LD50 for human WI-38 cells to LD50 for human MCF7 cells assessed as inhibition of cell proliferation by MTT assay; type: toxicity; details: WI-38 cells and MCF7 cells, read-out: Selectivity Index
Outline: (§2)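 MTT proliferation assay on cells treated with 0–50 μM. LD50 was derived for each cell line, and the selectivity index was calculated as WI-38 LD50 divided by cancer-cell LD50.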

MCF7 = test: Antiproliferative activity against human MCF7 cells assessed as inhibition of cell proliferation by MTT assay; type: functional; details: read-out: LD50 (the source's name); outline: as §1
[3] = Selectivity index, ratio of LD50 for human WI-38 cells to LD50 for human MDA-MB-468 cells assessed as inhibition of cell proliferation by MTT assay; type: toxicity; details: WI-38 cells and MDA-MB-468 cells, read-out: Selectivity Index; outline: as §2
[4] = Selectivity index, ratio of LD50 for human WI-38 cells to LD50 for mouse 4T1 cells assessed as inhibition of cell proliferation by MTT assay
Outline: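 Selectivity index computed as MTT-derived LD50 in non-cancerous WI-38 lung fibroblasts divided by LD50 in the cancer line (cells exposed to 0-50 μM).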

MDA-MB-231 = test: Antiproliferative activity against human MDA-MB-231 cells assessed as inhibition of cell proliferation by MTT assay; type: functional; details: read-out: LD50 (the source's name); outline: as §1
[5] = Selectivity index, ratio of LD50 for human WI-38 cells to LD50 for human MDA-MB-231 cells assessed as inhibition of cell proliferation by MTT assay; type: toxicity; details: WI-38 cells and MDA-MB-231 cells, read-out: Selectivity Index
4T1 = test: Antiproliferative activity against mouse 4T1 cells assessed as inhibition of cell proliferation by MTT assay; type: functional; details: read-out: LD50 (the source's name); outline: as §1

Compound	CC50 [1] [µM]	CC50 (MDA-MB-468) [µM]	selectivity ratio [2]	CC50 (MCF7) [µM]	selectivity ratio [3]	Selectivity Index [4]	CC50 (MDA-MB-231) [µM]	selectivity ratio [5]	CC50 (4T1) [µM]
CCC[C@H]1c2c(ccc3ccccc23)O[C@@H]1C(=O)c1ccccc1	79	69	1.07	74	1.14	–	–	–	–
O=C(c1ccco1)[C@@H]1Cc2c(ccc3ccccc23)O1	51	34	1.38	37	1.5	–	–	–	–
C[C@H]1c2c(ccc3ccccc23)O[C@@H]1C(=O)c1ccccc1	64	34	1.68	38	1.88	–	–	–	–
O=C(c1ccccc1)[C@H]1Oc2ccc3ccccc3c2[C@@H]1c1ccc2ccccc2c1	59	23	2.1	28	2.56	–	–	–	–
O=C(c1ccccc1)[C@H]1Oc2ccc3ccccc3c2[C@@H]1c1ccc(Cl)cc1	96	87	1.05	91	1.1	–	–	–	–
O=C(c1ccccc1)[C@H]1Oc2ccc3ccccc3c2[C@@H]1c1ccc(O)cc1	115	81	1.49	77	1.42	–	–	–	–
CC(=O)[C@@H]1Cc2c(ccc3ccccc23)O1	47	22	1.8	26	2.13	–	–	–	–
Cc1ccc([C@H]2c3c(ccc4ccccc34)O[C@@H]2C(=O)c2ccccc2)cc1	72	63	1.01	71	1.14	–	–	–	–
O=C(c1ccccc1)[C@H]1Oc2ccc3ccccc3c2[C@@H]1c1ccccc1	89	72	1.3	68	1.24	–	–	–	–
O=C(c1ccc(F)cc1)[C@@H]1Cc2c(ccc3ccccc23)O1	54	27	1.86	29	2	–	–	–	–
O=C(c1ccco1)[C@H]1Oc2ccc3cc(Br)ccc3c2[C@@H]1c1ccccc1	92	68	1.28	72	1.35	–	–	–	–
O=C(c1ccccc1)[C@H]1Oc2ccc3ccccc3c2[C@@H]1c1ccc(Br)cc1	77	63	1.37	56	1.22	–	–	–	–
O=C(c1ccccc1)[C@@H]1Cc2c(ccc3cc(Br)ccc23)O1	73	32	1.35	54	2.28	–	–	–	–
N#Cc1ccc([C@H]2c3c(ccc4ccccc34)O[C@@H]2C(=O)c2ccccc2)cc1	72	53	1.41	51	1.35	–	–	–	–
O=C(c1ccc(Br)cc1)[C@@H]1Cc2c(ccc3ccccc23)O1	56	18	2.66	21	3.11	2.24	23	2.43	25
COc1cc([C@H]2c3c(ccc4ccccc34)O[C@@H]2C(=O)c2ccccc2)cc(OC)c1OC	128	88	1.49	86	1.45	–	–	–	–
O=C(c1ccccc1)[C@H]1Oc2ccc3ccccc3c2[C@@H]1C1CCCCC1	74	46	1.76	42	1.6	–	–	–	–
N#Cc1ccc(C(=O)[C@H]2Oc3ccc4ccccc4c3[C@@H]2c2ccc3ccccc3c2)cc1	88	54	1.54	57	1.63	–	–	–	–
COc1cc([C@@H]2c3cc4c(cc3[C@@H](O[C@@H]3O[C@@H]5CO[C@@H](C)O[C@H]5[C@H](O)[C@H]3O)[C@H]3COC(=O)[C@H]23)OCO4)cc(OC)c1O [ETOPOSIDE]	29.6	27.9	0.65	45.3	1.06	–	–	–	–
COc1ccc([C@H]2c3c(ccc4ccccc34)O[C@@H]2C(=O)c2ccccc2)cc1	83	118	0.98	84	0.7	–	–	–	–
O=C(c1ccccc1)[C@H]1Oc2ccc3cc(Br)ccc3c2[C@@H]1c1ccccc1	52	18	2.74	19	2.89	2.16	22	2.36	24
